In general, AUC(0-t) refers to exposure summed from dosing to a finite time, without extrapolation to infinity. Lower therefore signals less exposure. As a reminder, the clearance is the volume of plasma or blood freed of the substance per unit of time. A word on the Cmax: it is the highest concentration seen after dosing. By logD is commonly meant lipophilicity at a set pH, counting ionised and neutral species. High values mean higher lipophilicity, low ones lower lipophilicity. As a reminder, the bioavailability is the share of a dose that reaches the circulation, judged against a reference dose that is usually intravenous. Low values mean little systemic uptake, high ones much systemic uptake. Broadly, the half-life is the time needed for the level to fall by half in the phase considered.

We go through 24 compounds from ChEMBL document CHEMBL4130455, “Design, Synthesis, and Evaluation of Tetrahydropyrrolo[1,2-c]pyrimidines as Capsid Assembly Inhibitors for HBV Treatment” (ACS Med Chem Lett, 2017).

≈ marks a conversion by molar mass, not a printed value. A value given as a limit tells only on which side of the number the result lay.

In series [1] the test system is Hepatitis B virus. Briefly: Antiviral activity against HBV infected in human HepG2.2.15 cells assessed as inhibition of viral DNA level incubated for 3 days followed by medium replacement measured after 3 days by RT-PCR method. To be noted: HepG2.2.15, 72 h. The format is functional, organism-based. In outline:
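HepG2.2.15 cells seeded at 4 × 10^4 cells/well, compound exposure 3 days, then fresh medium and a further 3-day incubation. Supernatants collected and stored at −80 °C. HBV DNA extracted from supernatant and quantified by qPCR. IC50 reported as the mean of three experiments.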

Series [2] can be described thus: AUC (0 to last) in Balb/c mouse at 1 mg/kg, iv administered as bolus by LC-MS/MS analysis. More on the design: dose 1 mg/kg, time 0 - last, route intravenous. To be noted: in vivo. The format is ADME, organism-based. Put shortly:
(§1)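 Single-dose PK in female Balb/c mice, n = 3 per compound; dosing vehicle 0.5% HEC, formulated at 1.00 mg/mL.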

Series [3] in a line: Clearance in Balb/c mouse at 1 mg/kg, iv administered as bolus by LC-MS/MS analysis. The format is ADME, organism-based. The settings on record: in vivo. In outline: as §1
Series [4] can be described thus: Cmax in Balb/c mouse at 10 mg/kg, po administered via gavage by LC-MS/MS analysis. The format is ADME, organism-based. On the set-up: dose 10 mg/kg, route oral. The settings on record: in vivo. In outline: as §1
Series [5] has as its system Hepatitis B virus. Briefly: Antiviral activity against HBV1.3 mer infected in hydrodynamic injection BALB/c mouse model assessed as log reduction in viral DNA in plasma at 50 mg/kg, po bid measured on day 5 by real-time PCR method relative to control. (In qPCR the cycle at which signal appears reflects the starting amount.)
Series [6] can be described thus: Lipophilicity, log D of the compound. In kind it is physicochemical. The settings on record: octanol/water.
Series [7] is described as follows: Oral bioavailability in Balb/c mouse at 10 mg/kg administered via gavage by LC-MS/MS analysis. In kind it is ADME, organism-based. The settings on record: in vivo. Put shortly:
as §1

The nature of series [8]: AUC (0 to last) in Balb/c mouse at 10 mg/kg, po administered via gavage by LC-MS/MS analysis. In kind it is ADME, organism-based. More on the design: dose 10 mg/kg, time 0 - last, route oral. To be noted: in vivo. In outline: as §1
Series [9] addresses Core antigen (Hepatitis B virus, UniProt Q03732). As to the kind of experiment: Inhibition of HBV C150-Bodipy FL N-(2-aminoethyl) maleimide labeled capsid assessed as reduction in NaCl-induced capsid assembly preincubated for 15 mins followed by NaCl addition measured after 1 hr by fluorescence quenching assay.
The nature of series [10]: Half life in Balb/c mouse at 1 mg/kg, iv administered as bolus by LC-MS/MS analysis. The format is ADME, organism-based. To be noted: in vivo. Put shortly:
as §1

Series [11] is described as follows: Kinetic solubility of the compound. The format is physicochemical. To be noted: read-out: Kinetic_solubility.
Series [12] concerns the target Cytochrome P450 3A4 (Homo sapiens, UniProt P08684). As to the kind of experiment: Inhibition of CYP3A4 in human liver microsomes using midazolam as substrate preincubated for 10 mins followed by substrate addition measured after 10 mins in presence of NADPH by LC-MS/MS analysis. The settings on record: read-out: INH. In kind it is ADME. On the technique in general: Liver microsomes are vesicles of endoplasmic reticulum, rich in cytochrome P450 enzymes.

Series [13] addresses T1, Cytochrome P450 1A2 (Homo sapiens, UniProt P05177).
T1 sequence (P05177 whole entry): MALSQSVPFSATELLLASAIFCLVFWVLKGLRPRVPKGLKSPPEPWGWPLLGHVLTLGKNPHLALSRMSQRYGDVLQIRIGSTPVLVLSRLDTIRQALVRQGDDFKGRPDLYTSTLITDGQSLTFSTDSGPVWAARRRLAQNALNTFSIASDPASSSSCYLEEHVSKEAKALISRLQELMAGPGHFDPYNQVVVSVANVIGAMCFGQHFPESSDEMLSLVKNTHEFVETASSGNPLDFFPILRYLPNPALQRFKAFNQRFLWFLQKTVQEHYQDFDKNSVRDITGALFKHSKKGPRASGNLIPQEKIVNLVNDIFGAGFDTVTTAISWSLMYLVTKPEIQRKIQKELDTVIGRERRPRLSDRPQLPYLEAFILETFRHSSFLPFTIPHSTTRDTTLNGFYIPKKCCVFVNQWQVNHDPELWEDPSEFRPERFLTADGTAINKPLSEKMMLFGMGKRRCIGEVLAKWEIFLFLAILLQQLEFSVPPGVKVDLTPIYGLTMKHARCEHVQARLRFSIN
Briefly: Inhibition of CYP1A2 in human liver microsomes using phenacetin as substrate preincubated for 10 mins followed by substrate addition measured after 10 mins in presence of NADPH by LC-MS/MS analysis. In kind it is ADME.

In series [14] the test system is Hepatitis B virus. Briefly: Antiviral activity against HBV1.3 mer infected in hydrodynamic injection BALB/c mouse model assessed as log reduction in viral DNA in plasma at 50 mg/kg, po bid measured on day 3 by real-time PCR method relative to control. The format is functional. In outline: (§2)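 HBV DNA mouse model established by hydrodynamic injection. Mice, n = 6 per group, dosed orally twice daily with compound or vehicle (0.5% HEC). HBV DNA in plasma and liver measured by qPCR; log reduction taken versus the vehicle group. Error shown as standard error; significance by Student's t test.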

For series [15], the target named is Cytochrome P450 2C19 (Homo sapiens, UniProt P33261). Briefly: Inhibition of CYP2C19 in human liver microsomes using S-mephenytoin as substrate preincubated for 10 mins followed by substrate addition measured after 10 mins in presence of NADPH by LC-MS/MS analysis. The format is ADME.
Sequence of Cytochrome P450 2C19 (P33261 whole entry): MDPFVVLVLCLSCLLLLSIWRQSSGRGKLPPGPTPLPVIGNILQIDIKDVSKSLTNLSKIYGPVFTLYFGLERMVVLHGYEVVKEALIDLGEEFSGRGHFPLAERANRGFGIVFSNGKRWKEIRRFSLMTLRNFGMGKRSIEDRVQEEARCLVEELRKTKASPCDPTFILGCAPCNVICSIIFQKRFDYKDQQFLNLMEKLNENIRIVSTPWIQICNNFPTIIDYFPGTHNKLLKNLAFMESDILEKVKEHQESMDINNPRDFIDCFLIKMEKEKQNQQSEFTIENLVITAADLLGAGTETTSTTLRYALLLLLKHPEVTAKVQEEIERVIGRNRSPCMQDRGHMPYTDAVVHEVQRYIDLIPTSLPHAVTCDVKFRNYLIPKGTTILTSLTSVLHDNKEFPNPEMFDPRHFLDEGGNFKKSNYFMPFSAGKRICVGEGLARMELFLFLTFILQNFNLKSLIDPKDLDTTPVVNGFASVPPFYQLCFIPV
In series [16] the target is Cytochrome P450 2C9 (Homo sapiens, UniProt P11712). Briefly: Inhibition of CYP2C9 in human liver microsomes using diclofenac as substrate preincubated for 10 mins followed by substrate addition measured after 10 mins in presence of NADPH by LC-MS/MS analysis. In kind it is ADME.
Sequence of Cytochrome P450 2C9 (P11712 whole entry): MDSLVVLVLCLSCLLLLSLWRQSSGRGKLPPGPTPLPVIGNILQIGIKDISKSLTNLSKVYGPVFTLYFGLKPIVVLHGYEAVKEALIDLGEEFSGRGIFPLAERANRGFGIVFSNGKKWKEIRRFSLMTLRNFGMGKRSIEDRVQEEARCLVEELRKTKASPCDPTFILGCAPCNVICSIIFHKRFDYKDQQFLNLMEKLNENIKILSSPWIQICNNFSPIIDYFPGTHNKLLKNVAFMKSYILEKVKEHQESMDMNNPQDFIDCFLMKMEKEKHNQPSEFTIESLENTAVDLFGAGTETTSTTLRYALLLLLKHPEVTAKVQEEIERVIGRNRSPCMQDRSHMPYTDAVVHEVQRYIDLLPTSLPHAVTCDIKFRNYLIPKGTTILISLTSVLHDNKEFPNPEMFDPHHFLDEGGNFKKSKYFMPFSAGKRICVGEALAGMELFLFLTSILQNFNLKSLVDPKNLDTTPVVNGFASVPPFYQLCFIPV
Series [17] has as its target Cytochrome P450 2D6 (Homo sapiens, UniProt P10635). Briefly: Inhibition of CYP2D6 in human liver microsomes using dextromethorphan as substrate preincubated for 10 mins followed by substrate addition measured after 10 mins in presence of NADPH by LC-MS/MS analysis. In kind it is ADME. To be noted: read-out: INH.
Series [18] can be described thus: Ratio of AUC (0 to 4 hrs) in Balb/c mouse liver to plasma administered orally by LC-MS/MS analysis. In kind it is ADME. The settings on record: liver and plasma, po, read-out: Ratio AUC.
The nature of series [19]: Volume of distribution at steady state in Balb/c mouse at 1 mg/kg, iv administered as bolus by LC-MS/MS analysis. The settings on record: in vivo, read-out: Vdss. In kind it is ADME, organism-based. In outline:
as §1

The subject of series [20] is Hepatitis B virus. As to the kind of experiment: Antiviral activity against HBV1.3 mer infected in hydrodynamic injection BALB/c mouse model assessed as log reduction in viral DNA in liver at 50 mg/kg, po bid measured on day 7 by real-time PCR method relative to control. The format is functional. Put shortly:
as §2

Sequence of Core antigen (Q03732 whole entry): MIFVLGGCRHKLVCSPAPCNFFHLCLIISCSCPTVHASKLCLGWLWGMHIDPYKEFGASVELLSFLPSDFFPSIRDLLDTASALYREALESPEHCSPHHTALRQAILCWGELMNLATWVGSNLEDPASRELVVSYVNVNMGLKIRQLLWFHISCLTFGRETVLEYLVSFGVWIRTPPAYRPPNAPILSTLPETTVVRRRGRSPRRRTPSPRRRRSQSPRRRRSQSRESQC
Sequence of Cytochrome P450 3A4 (P08684 whole entry): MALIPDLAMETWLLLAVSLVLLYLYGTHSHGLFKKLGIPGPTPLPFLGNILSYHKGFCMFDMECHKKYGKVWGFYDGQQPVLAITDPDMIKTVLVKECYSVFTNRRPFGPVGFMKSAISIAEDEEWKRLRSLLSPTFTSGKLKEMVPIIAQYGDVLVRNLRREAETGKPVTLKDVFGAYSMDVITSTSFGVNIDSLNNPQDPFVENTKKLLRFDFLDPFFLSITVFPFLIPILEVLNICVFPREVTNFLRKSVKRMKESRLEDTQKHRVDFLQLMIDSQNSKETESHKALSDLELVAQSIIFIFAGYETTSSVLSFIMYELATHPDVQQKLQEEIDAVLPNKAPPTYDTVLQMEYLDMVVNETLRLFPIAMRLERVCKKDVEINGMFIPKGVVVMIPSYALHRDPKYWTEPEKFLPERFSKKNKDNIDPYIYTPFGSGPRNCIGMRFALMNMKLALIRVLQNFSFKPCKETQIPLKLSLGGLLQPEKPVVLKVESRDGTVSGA
Sequence of Cytochrome P450 2D6 (P10635 whole entry): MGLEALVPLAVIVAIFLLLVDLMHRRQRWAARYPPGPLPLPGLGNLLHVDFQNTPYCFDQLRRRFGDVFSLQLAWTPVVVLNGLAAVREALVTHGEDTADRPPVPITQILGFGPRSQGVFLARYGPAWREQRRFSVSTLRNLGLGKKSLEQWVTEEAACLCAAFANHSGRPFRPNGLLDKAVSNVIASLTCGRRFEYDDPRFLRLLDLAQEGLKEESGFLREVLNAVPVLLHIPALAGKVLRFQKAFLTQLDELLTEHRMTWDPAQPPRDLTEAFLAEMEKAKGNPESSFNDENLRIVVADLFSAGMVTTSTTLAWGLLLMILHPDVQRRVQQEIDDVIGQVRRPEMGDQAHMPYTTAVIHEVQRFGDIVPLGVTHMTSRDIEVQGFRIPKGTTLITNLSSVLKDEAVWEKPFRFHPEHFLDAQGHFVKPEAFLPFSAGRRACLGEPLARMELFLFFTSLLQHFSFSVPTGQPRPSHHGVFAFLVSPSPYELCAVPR

Regarding `CCOC(=O)C1=C2CCCN2C(c2nccs2)=NC1c1nccs1` (stereo not drawn), in [1], the IC50 is above 10 µM. For the compound `CN(C)CCOC(=O)C1=C2CCCN2C(c2nccs2)=NC1c1ccc(F)cc1Cl` (stereo not drawn), the IC50 in series [1] is above 10 µM.

Take `CCOC(=O)C1=C2CCCN2C(c2ccccn2)=NC1c1ccc(F)cc1Cl` (stereo not drawn): the IC50 in [1] was above 10 µM. On the same count and under the same terms, then `CCOC(=O)C1=C2C[C@H](N(C)C)CN2C(c2nccs2)=N[C@H]1c1ccc(F)cc1Br`, with 500 µM; and `CCOC(=O)C1=C2CCCN2C(c2nccs2)=NC1c1ccc(F)cc1F` (stereo not drawn), with 0.51 µM; and `O=C(OCC(F)F)C1=C2CCCN2C(c2nccs2)=NC1c1ccc(F)cc1Cl` (stereo not drawn), with 2 µM. Turning to `COC(=O)C1=C(C)NC(c2ncc(F)cc2F)=N[C@H]1c1ccc(F)cc1Cl`, the IC50 in [1] was found to be 0.075 µM. Still for that read-out and setting: with `CCOC(=O)C1=C2CNCCN2C(c2nccs2)=NC1c1ccc(F)cc1Br` (stereo not drawn) the figure was 9.3 µM; with `CCOC(=O)C1=C2CCCN2C(c2ncc(F)cc2F)=NC1c1ccc(F)cc1Cl` (stereo not drawn), 1.6 µM. Same read-out and setting: then `COC(=O)C1=C2C[C@H](NS(C)(=O)=O)CN2C(c2nccs2)=N[C@H]1c1ccc(F)c(F)c1F`, with 10 µM; and `CCOC(=O)C1=C2CCCN2C(c2nccs2)=NC1c1cc(F)ccc1Cl` (stereo not drawn), with above 10 µM. The same measure, in the same setting: then `CCOC(=O)C1=C2CNC(=O)CN2C(c2nccs2)=NC1c1ccc(F)cc1Br` (stereo not drawn), with 3.5 µM. Take `CCOC(=O)C1=C2CCCN2C(c2nccs2)=NC1c1cc(Cl)sc1Cl` (stereo not drawn): the IC50 in series [1] came out at 1.7 µM. The same measure, in the same setting: with `COCCOC(=O)C1=C2CCCN2C(c2nccs2)=NC1c1ccc(F)cc1Cl` (stereo not drawn) the figure was above 10 µM; with `COCOC(=O)C1=C2CCCN2C(c2nccs2)=NC1c1ccc(F)cc1Cl` (stereo not drawn), 2.1 µM.

Take `CCOC(=O)C1=C2C[C@H](NS(C)(=O)=O)CN2C(c2nccs2)=N[C@H]1c1ccc(F)cc1Cl`: the IC50 in series [1] was 10 µM.

As for `COC(=O)C1=C2C[C@H](NS(C)(=O)=O)CN2C(c2nccs2)=N[C@H]1c1ccc(F)cc1Cl`, the AUC(0-t) in series [2] turned out to be 1.7 µM·h; in series [8], 9.1 µM·h. Besides, the clearance in series [3] was 21 mL/min/kg. This compound displayed a peak concentration (Cmax) in series [4] of 4.7 µM. Besides, the FC turned out to be 2.57 in series [5], 2.05 in [14] and 0.68 in [20]. Moreover, the IC50 in series [1] is 0.01 µM; in series [9], 0.8 µM; in series [12] it was 11 µM; in [17], above 50 µM. In series [6], this compound registered a pH-dependent lipophilicity (logD) of 2.8. For the same compound, the bioavailability in [7] turned out to be 54%. Also, the half-life in series [10] was 1.1 h. Moreover, in [11], the solubility kinetic turned out to be 22 µM (≈ 10.7 µg/mL). Besides, the results for the INH in series [13], in series [15] and in series [16] were above 50 µM, 39 µM and 28 µM, respectively. The Kp in [18] turned out to be 10. The Vd in [19] stood at 2 L/kg. On to `CCOC(=O)C1=C2CCCN2C(c2cnn(C)c2)=NC1c1ccc(F)cc1Cl` (stereo not drawn), for which the IC50 in series [1] is above 10 µM. Same read-out and setting: with `COC(=O)C1=C2C[C@H](NC(=O)OC(C)(C)C)CN2C(c2nccs2)=N[C@H]1c1ccc(F)cc1Cl` the figure was 30 µM; with `CCOC(=O)C1=C2CCCN2C(c2nccs2)=NC1c1ccc(F)cc1` (stereo not drawn), 1.2 µM. Still for that read-out and setting: then `COC(=O)C1=C2CCCN2C(c2nccs2)=NC1c1ccc(F)cc1Cl` (stereo not drawn), with 0.32 µM.

For `CCOC(=O)C1=C2CCCN2C(c2ncc(F)cn2)=NC1c1ccc(F)cc1Cl` (stereo not drawn), the IC50 in series [1] was above 10 µM. For the compound `CCOC(=O)C1=C2CCCN2C(c2ccsn2)=NC1c1ccc(F)cc1Cl` (stereo not drawn), the IC50 in [1] amounted to 2.8 µM. On to `CCOC(=O)C1=C2CCCN2C(c2nccs2)=NC1c1c(F)cccc1Cl` (stereo not drawn), for which, in series [1], the IC50 is above 10 µM.
